Drawing on ChEMBL document CHEMBL1124382, “Synthesis and radioprotective activity of dipeptide cysteamine and cystamine derivatives” (J Med Chem, 1989), this text covers DRF and LD50 for seven molecules.

Each structure is given as a SMILES string. Values joined by “and” are separate entries in the source; they are usually repeats but may differ in a detail not shown here. Equal entries are not always repeated.

The first data set has as its system Mus musculus. Briefly: The compound was tested for radioprotective activity (DRF) in mice 15 min before whole body irradiation with value in braces indicating the administered dose in mg/Kg.
Conditions: not given
For the molecule `CC(=O)SCCNC(=O)CNC(=O)[C@@H](C)N`, the DRF is 1.55 and 1.
For `C[C@H](N)C(=O)NCC(=O)NCCSSCCNC(=O)CNC(=O)[C@@H](C)N`, the DRF is 1.35 and 1.
On the same count and under the same terms, to `NCC(=O)NCC(=O)NCCSSCCNC(=O)CNC(=O)CN` belongs 1.1 and 1.
Same read-out and setting: with `CC(=O)SCCNC(=O)CNC(=O)CN` the figure was 1.55.
On to `CC(=O)SCCNC(=O)CN`, for which the DRF was 1.4 and 1.
As for `C[C@H](NC(=O)CN)C(=O)NCCSSCCNC(=O)[C@@H](C)NC(=O)CN`, the DRF is 1.1.
The same measure, in the same setting: with `CC(=O)SCCNC(=O)[C@H](C)NC(=O)CN` the figure was 1.25.

Tested on in the next data set: not listed separately
Briefly: The compound was tested for toxicity in mice, expressed as LD50. The class given is organism-based. The conditions noted are these: in vivo. The method, boiled down:
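Three-month-old inbred albino CXVII mice (about 25 g) received compounds dissolved in distilled water by intraperitoneal injection. A preliminary study set the dose range. Five groups of 10 mice then each received a different dose within that range. LD50 was derived by probit analysis.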
Broadly, the LD50 is the dose expected to kill half of the subjects tested. For the molecule `CC(=O)SCCNC(=O)CNC(=O)[C@@H](C)N`, the LD50 turned out to be 1500 mg/kg.
`C[C@H](N)C(=O)NCC(=O)NCCSSCCNC(=O)CNC(=O)[C@@H](C)N` came in with an LD50 of 1500 mg/kg.
Still for that read-out and setting: with `NCC(=O)NCC(=O)NCCSSCCNC(=O)CNC(=O)CN` the figure was 2000 mg/kg; with `CC(=O)SCCNC(=O)CNC(=O)CN`, 2400 mg/kg.
The molecule `CC(=O)SCCNC(=O)CN` yielded an LD50 of 1500 mg/kg.
Turning to `C[C@H](NC(=O)CN)C(=O)NCCSSCCNC(=O)[C@@H](C)NC(=O)CN`, the LD50 was determined as 800 mg/kg.
Same read-out and setting: with `CC(=O)SCCNC(=O)[C@H](C)NC(=O)CN` the figure was 1500 mg/kg.

The next data set has as its system Mus musculus. Briefly: The compound was tested for radioprotective activity (DRF) in mice 2 hours before whole body irradiation with value in braces indicating the administered dose in mg/Kg.
Conditions: not given
For `CC(=O)SCCNC(=O)CNC(=O)[C@@H](C)N`, the DRF is on record as 1.
The same measure, in the same setting: to `NCC(=O)NCC(=O)NCCSSCCNC(=O)CNC(=O)CN` belongs 1.
The same measure, in the same setting: with `CC(=O)SCCNC(=O)CN` the figure was 1; with `CC(=O)SCCNC(=O)[C@H](C)NC(=O)CN`, 1.
